{"source": "ChEMBL document CHEMBL1128665", "about": "“Design, synthesis, and structure-activity relationship of novel dinucleotide analogs as agents against herpes and human immunodeficiency viruses” (J Med Chem, 1995)", "proteins": {"B1": {"name": "Adenosine deaminase (Bos taurus), P56658 (protein)", "chain": "MAQTPAFNKPKVELHVHLDGAIKPETILYYGRKRGIALPADTPEELQNIIGMDKPLSLPEFLAKFDYYMPAIAGCREAVKRIAYEFVEMKAKDGVVYVEVRYSPHLLANSKVEPIPWNQAEGDLTPDEVVSLVNQGLQEGERDFGVKVRSILCCMRHQPSWSSEVVELCKKYREQTVVAIDLAGDETIEGSSLFPGHVKAYAEAVKSGVHRTVHAGEVGSANVVKEAVDTLKTERLGHGYHTLEDATLYNRLRQENMHFEVCPWSSYLTGAWKPDTEHPVVRFKNDQVNYSLNTDDPLIFKSTLDTDYQMTKNEMGFTEEEFKRLNINAAKSSFLPEDEKKELLDLLYKAYGMPSPASAEQCL"}}, "key": {"[1]": {"compound": "COC(=O)C(C)NP(=O)(CCOCn1cnc2c(N)ncnc21)O[C@H]1[C@H](O)[C@H](n2cnc3c(N)ncnc32)O[C@@H]1CO", "experiment": "Km value was determined by competitive inhibition of Adenosine deaminase No reaction at 1500 uM"}, "[2]": {"compound": "Nc1ncnc2c1ncn2COCCP(=O)(O)O", "experiment": "(§1) Km value was determined by competitive inhibition of Adenosine deaminase", "outline": "(§2)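 Deamination rates of the nucleoside or nucleotide substrates were followed with calf mucosal adenosine deaminase (EC 3.5.4.4) in buffer solution. Km and Vmax, expressed relative to ara-A, were derived from these rates.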"}, "[3]": {"compound": "Nc1ncnc2c1ncn2[C@@H]1O[C@H](CO)[C@@H](O)[C@H]1O", "experiment": "as §1", "outline": "as §2"}, "[4]": {"compound": "Nc1ncnc2c1ncn2COCCP(=O)(O)O[C@H]1[C@H](O)[C@H](n2cnc3c(N)ncnc32)O[C@@H]1CO", "experiment": "as §1", "outline": "as §2"}, "[5]": {"compound": "Nc1ncnc2c1ncn2COCCO", "experiment": "as §1", "outline": "as §2"}}, "data": [{"protein": "B1", "values": [{"measurement": "Km", "setting": "[1]", "value": "No reaction"}, {"measurement": "Km", "setting": "[2]", "value": 248, "unit": "µM"}, {"measurement": "Km", "setting": "[3]", "value": 45.3, "unit": "µM"}, {"measurement": "Km", "setting": "[4]", "value": 166, "unit": "µM"}, {"measurement": "Km", "setting": "[5]", "value": 138, "unit": "µM"}]}]}
